# Experimental data reported in ChEMBL document CHEMBL1126988, “Quinolone antibacterials containing the new 7-[3-(1-aminoethyl)-1- pyrrolidinyl] side chain: the effects of the 1-aminoethyl moiety and its stereochemical configurations on potency and in vivo efficacy” (J Med Chem, 1993).
# Experiments:
# Assay type in all cases: functional
# Enterococcus faecalis = experiment: Minimum inhibitory concentration was evaluated in vitro against Enterococcus faecalis MGH-2
# Procedure, shortened: (§1)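 Standard microtitration broth assay against a panel of 10 Gram-positive and Gram-negative organisms. MIC read in µg/mL and averaged over multiple experiments.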
# Streptococcus pyogenes [1] = experiment: Compounds were evaluated in vivo for antibacterial activity for mouse protection against Streptococcus pyogenes C 203 after oral administration; details: for ED50: Streptococcus pyogenes, C 203, po, read-out: PD50
# Enterobacter cloacae = experiment: Minimum inhibitory concentration in vitro against Enterobacter cloacae MA 2646
# Klebsiella pneumoniae = experiment: Minimum inhibitory concentration was evaluated in vitro against Klebsiella pneumoniae MGH2; procedure, shortened: as §1
# Streptococcus pneumoniae = experiment: Minimum inhibitory concentration was evaluated in vitro against Streptococcus pneumoniae SV-1; procedure, shortened: as §1
# Streptococcus pyogenes [2] = experiment: Minimum inhibitory concentration was evaluated in vitro against Streptococcus pyogenes C 203; procedure, shortened: as §1
# Escherichia coli = experiment: Antibacterial activity in vitro against Escherichia coli Vogel; procedure, shortened: as §1
# Providencia rettgeri = experiment: Minimum inhibitory concentration was evaluated in vitro against Providencia rettgeri M1771; procedure, shortened: as §1
# Pseudomonas aeruginosa = experiment: Minimum inhibitory concentration was evaluated in vitro against Pseudomonas aeruginosa UI-18; procedure, shortened: as §1
# Staphylococcus aureus [3] = experiment: Minimum inhibitory concentration was evaluated in vitro against Staphylococcus aureus H 228; procedure, shortened: as §1
# Staphylococcus aureus [4] = experiment: Minimum inhibitory concentration was evaluated in vitro against Staphylococcus aureus UC 76; procedure, shortened: as §1
# Streptococcus pyogenes [5] = experiment: Antibacterial activity measured as mouse protection against Streptococcus pyogenes C 203 after subcutaneous administration; details: for ED50: Streptococcus pyogenes, C 203, sc, read-out: PD50
# [6] = Escherichia coli, read-out: MIC
# [7] = Enterococcus faecalis, read-out: MIC
# [8] = Enterobacter cloacae, read-out: MIC
# [9] = Klebsiella pneumoniae, read-out: MIC
# [10] = Streptococcus pneumoniae, read-out: MIC
# [11] = Streptococcus pyogenes, read-out: MIC
# [12] = Providencia rettgeri, read-out: MIC
# [13] = Pseudomonas aeruginosa, read-out: MIC
# [14] = Staphylococcus aureus, read-out: MIC
SMILES,MIC (Enterococcus faecalis),PD50 (Streptococcus pyogenes [1]),MIC (Enterobacter cloacae),MIC (Klebsiella pneumoniae),MIC (Streptococcus pneumoniae),MIC (Streptococcus pyogenes [2]),MIC (Escherichia coli; [6]),MIC (Providencia rettgeri),MIC (Pseudomonas aeruginosa),MIC (Staphylococcus aureus [3]),MIC (Staphylococcus aureus [4]),PD50 (Streptococcus pyogenes [5]),MIC (Enterococcus faecalis; [7]),MIC (Enterobacter cloacae; [8]),MIC (Klebsiella pneumoniae; [9]),MIC (Streptococcus pyogenes [2]; [11]),MIC (Providencia rettgeri; [12]),MIC (Pseudomonas aeruginosa; [13]),MIC (Staphylococcus aureus [3]; [14]),MIC (Staphylococcus aureus [4]; [14]),further results
"CCN[C@@H](C)[C@@H]1CCN(c2c(F)c(N)c3c(=O)c(C(=O)O)cn(C4CC4)c3c2F)C1 (stereo in doubt; 32H-S,S)",0.2 mg/L,13 mg/kg,0.4 mg/L,0.4 mg/L,0.05 mg/L,0.2 mg/L,0.2 mg/L,1.6 mg/L,3.1 mg/L,0.1 mg/L,0.05 mg/L,9 mg/kg,,,,,,,,,
CN[C@H](C)[C@@H]1CCN(c2c(F)cc3c(=O)c(C(=O)O)cn(C4CC4)c3c2C(F)(F)F)C1,,,,,,,0.2 mg/L,,,,,,0.1 mg/L,0.4 mg/L,1.6 mg/L,0.05 mg/L,3.1 mg/L,6.3 mg/L,0.05 mg/L,0.025 mg/L,ED50 (Streptococcus pyogenes [1]): 3 mg/kg; MIC (Streptococcus pneumoniae; [10]): 0.05 mg/L; ED50 (Streptococcus pyogenes [5]): 2 mg/kg
NCC1CCN(c2nc3c(cc2F)c(=O)c(C(=O)O)cn3-c2ccc(F)cc2F)C1 (stereo unspecified),,,,,,,0.05 mg/L,,,,,,0.025 mg/L,0.05 mg/L,0.1 mg/L,0.025 mg/L,0.2 mg/L,0.4 mg/L,0.05 mg/L,0.013 mg/L,ED50 (Streptococcus pyogenes [1]): 10 mg/kg; MIC (Streptococcus pneumoniae; [10]): 0.025 mg/L; ED50 (Streptococcus pyogenes [5]): 1 mg/kg
CCNC(C)C1CCN(c2cc3c(c(N)c2F)c(=O)c(C(=O)O)cn3C2CC2)C1 (racemic),,5 mg/kg,,,,,0.1 mg/L,,,,,,0.05 mg/L,0.1 mg/L,0.2 mg/L,0.013 mg/L,0.8 mg/L,1.6 mg/L,0.05 mg/L,0.025 mg/L,MIC (Streptococcus pneumoniae; [10]): 0.013 mg/L; ED50 (Streptococcus pyogenes [5]): 1 mg/kg
CN[C@@H](C)[C@H]1CCN(c2cc3c(cc2F)c(=O)c(C(=O)O)cn3C2CC2)C1,,,,,,,0.4 mg/L,,,,,,0.8 mg/L,0.4 mg/L,0.8 mg/L,0.4 mg/L,3.1 mg/L,6.3 mg/L,1.6 mg/L,0.2 mg/L,MIC (Streptococcus pneumoniae; [10]): 0.4 mg/L
CN[C@H](C)[C@H]1CCN(c2cc3c(cc2F)c(=O)c(C(=O)O)cn3C2CC2)C1,,82 mg/kg,,,0.2 mg/L,,0.2 mg/L,,,,,7 mg/kg,0.2 mg/L,0.2 mg/L,0.4 mg/L,0.1 mg/L,0.8 mg/L,3.1 mg/L,0.4 mg/L,0.05 mg/L,
"CCN[C@@H](C)[C@@H]1CCN(c2c(F)c(N)c3c(=O)c(C(=O)O)cn(C4CC4)c3c2F)C1 (stereo in doubt; 32H-S,R)",0.025 mg/L,6 mg/kg,0.1 mg/L,0.1 mg/L,0.013 mg/L,0.013 mg/L,,0.4 mg/L,0.8 mg/L,0.013 mg/L,0.003 mg/L,3 mg/kg,,,,,,,,,MIC (Escherichia coli): 0.1 mg/L
"C[C@H](N)[C@H]1CCN(c2c(F)c(N)c3c(=O)c(C(=O)O)cn(C4CC4)c3c2F)C1 (stereo in doubt; 32F-S,R)",0.05 mg/L,14 mg/kg,0.1 mg/L,0.1 mg/L,0.013 mg/L,0.013 mg/L,,0.2 mg/L,0.8 mg/L,0.025 mg/L,0.006 mg/L,4 mg/kg,,,,,,,,,MIC (Escherichia coli): 0.05 mg/L
CCN[C@H](C)[C@H]1CCN(c2cc3c(cc2F)c(=O)c(C(=O)O)cn3C2CC2)C1 (mixture of isomers; form 1),0.4 mg/L,,0.4 mg/L,0.8 mg/L,0.2 mg/L,0.2 mg/L,,1.6 mg/L,6.3 mg/L,0.4 mg/L,0.2 mg/L,,,,,,,,,,MIC (Escherichia coli): 0.4 mg/L
CN[C@@H](C)[C@@H]1CCN(c2nc3c(cc2F)c(=O)c(C(=O)O)cn3C2CC2)C1,0.2 mg/L,11 mg/kg,0.1 mg/L,0.2 mg/L,0.1 mg/L,0.1 mg/L,,0.8 mg/L,1.6 mg/L,0.2 mg/L,0.05 mg/L,5 mg/kg,,,,,,,,,MIC (Escherichia coli): 0.1 mg/L
CN[C@@H](C)[C@H]1CCN(c2c(F)c(N)c3c(=O)c(C(=O)O)cn(C4CC4)c3c2F)C1,,,,,,,0.4 mg/L,,,,,,1.6 mg/L,0.4 mg/L,0.8 mg/L,1.6 mg/L,1.6 mg/L,3.1 mg/L,0.8 mg/L,0.4 mg/L,MIC (Streptococcus pneumoniae; [10]): 0.8 mg/L
